One series addresses Coagulation factor X (Homo sapiens, UniProt P00742). Briefly: Inhibition of human coagulation factor Xa.
The next series addresses Prothrombin (Homo sapiens, UniProt P00734). Briefly: Inhibition of human coagulation factor II. In short, it runs like this:
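Human thrombin, final 1 nM, in 0.05 M Tris, 0.15 M NaCl, 0.1% PEG-8000, pH 7.5, room temperature. Inhibitor preincubated with enzyme 30 min, then reaction started with Pefachrome TH (50 µM final). p-Nitroanilide release read continuously at 405 nm for 5 min, under 10% substrate consumed. IC50 taken from initial velocities; apparent Ki by Cheng-Prusoff, assuming competitive inhibition.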

Series [1] in a line: (§1) Activated partial thromboplastin time measured. The class given is ADME. In short, it runs like this: (§2)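 Citrated human, dog (mongrel) and rat (Sprague-Dawley) plasma, freshly thawed, mixed 1:1 with compound dilutions. Clotting started on an automatic coagulation timer with actin-activated cephaloplastin reagent and 0.035 M CaCl2. Value is the concentration that doubles plasma clotting time.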

Series [2] concerns the target Tissue factor (Homo sapiens) (UniProt P13726). The description is as §1. The class given is functional. The method, boiled down:
as §2

The values that follow come from ChEMBL document CHEMBL1132374, “Sulfonamidopyrrolidinone factor Xa inhibitors: potency and selectivity enhancements via P-1 and P-4 optimization” (J Med Chem, 1999).

In general, Ki refers to the equilibrium dissociation constant of an inhibitor or competing ligand from its target. The low end stands for higher affinity, the high end for lower affinity.

Chain of Coagulation factor X (P00742 41-179 limits assumed): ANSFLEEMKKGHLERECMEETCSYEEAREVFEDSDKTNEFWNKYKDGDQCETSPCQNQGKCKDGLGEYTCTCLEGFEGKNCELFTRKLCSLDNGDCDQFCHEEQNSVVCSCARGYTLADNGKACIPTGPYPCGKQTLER
Chain of Coagulation factor X (P00742 235-488 limits assumed): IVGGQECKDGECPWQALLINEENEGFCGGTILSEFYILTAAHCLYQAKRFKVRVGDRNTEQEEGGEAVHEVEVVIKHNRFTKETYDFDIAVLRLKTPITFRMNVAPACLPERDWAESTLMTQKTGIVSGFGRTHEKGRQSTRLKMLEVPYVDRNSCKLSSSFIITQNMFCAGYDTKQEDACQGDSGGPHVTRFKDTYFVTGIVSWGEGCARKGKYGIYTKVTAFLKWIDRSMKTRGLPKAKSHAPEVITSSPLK
Chain of Tissue factor (Homo sapiens) (P13726 whole entry): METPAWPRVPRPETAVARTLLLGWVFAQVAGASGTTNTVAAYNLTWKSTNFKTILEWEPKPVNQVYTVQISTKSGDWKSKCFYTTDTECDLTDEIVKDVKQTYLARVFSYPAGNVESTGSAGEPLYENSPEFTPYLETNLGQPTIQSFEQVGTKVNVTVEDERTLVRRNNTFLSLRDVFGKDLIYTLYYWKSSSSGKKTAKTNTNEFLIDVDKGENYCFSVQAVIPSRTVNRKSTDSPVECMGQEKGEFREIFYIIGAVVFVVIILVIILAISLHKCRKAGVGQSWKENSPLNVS

For `COc1ccc2ccc(S(=O)(=O)N[C@H]3CCN(Cc4cc(C(=N)N)ccc4OCC(=O)O)C3=O)cc2c1`, the Ki on Coagulation factor X is 1.3 µM; at Prothrombin, more than 4 µM.

On to `N=C(N)c1ccc(F)c(CN2CC[C@H](NS(=O)(=O)c3ccc(-c4cccnc4)s3)C2=O)c1`, for which the Ki on Coagulation factor X was 0.13 µM; on Prothrombin, 4 µM.

`COc1ccc2ccc(S(=O)(=O)N[C@H]3CCN(Cc4cc(C(=N)N)ccc4N)C3=O)cc2c1`: the Ki on Coagulation factor X came to 0.006 µM; at Prothrombin, 0.278 µM.

Turning to `N=C(N)c1cccc(CN2CC[C@H](NS(=O)(=O)c3ccc(-c4cc[n+]([O-])cc4)cc3)C2=O)c1`, the Ki was 0.33 µM at Coagulation factor X and more than 4 µM at Prothrombin.

Take `N=C(N)c1ccc(N)c(CN2CC[C@H](NS(=O)(=O)c3ccc(-c4ccon4)s3)C2=O)c1`: the Ki worked out at 0.007 µM at Coagulation factor X and 2.23 µM at Prothrombin.

For `N=C(N)c1cccc(CN2CC[C@H](NS(=O)(=O)c3ccc(-c4ccccn4)s3)C2=O)c1`, the inhibition constant (Ki) at Coagulation factor X was 0.14 µM; on Prothrombin, more than 4 µM.

Turning to `N=C(N)c1cccc(CN2CC[C@H](NS(=O)(=O)c3ccc(-c4ccon4)s3)C2=O)c1`, the Ki was 0.049 µM at Coagulation factor X and more than 4 µM on Prothrombin.

Turning to `COc1ccc2ccc(S(=O)(=O)N(C)[C@H]3CCN(Cc4csc(C(=N)N)c4)C3=O)cc2c1`, the APTT in series [1] stood at 1.5 µM.

Turning to `N=C(N)c1ccc(N)c(CN2CC[C@H](NS(=O)(=O)c3ccc(-c4cccnc4)s3)C2=O)c1`, the Ki at Coagulation factor X is 0.006 µM; at Prothrombin, 2.6 µM.

For the compound `N=C(N)c1cccc(CN2CC[C@H](NS(=O)(=O)c3ccc(-c4cccnc4)cc3)C2=O)c1`, the Ki was found to be 0.21 µM on Coagulation factor X and 1.96 µM on Prothrombin.

On Prothrombin, `COc1ccc2ccc(S(=O)(=O)N(C)[C@H]3CCN(Cc4cccc(C(=N)N)c4)C3=O)cc2c1` returned a Ki of 1.05 µM.

For `N=C(N)c1cccc(CN2CC[C@H](NS(=O)(=O)c3ccc(-c4ccncc4)s3)C2=O)c1`, the Ki on Prothrombin amounted to 3 µM.

Consider `COc1ccc2ccc(S(=O)(=O)N(C)[C@H]3CCN(Cc4cc(C(=N)N)ccc4N)C3=O)cc2c1`, for which the Ki at Coagulation factor X was 0.004 µM; on Prothrombin, 0.201 µM.

For the compound `COc1ccc2ccc(S(=O)(=O)N[C@H]3CCN(Cc4cc(N)cc(C(=N)N)c4)C3=O)cc2c1`, the Ki was 1.2 µM at Coagulation factor X and more than 4 µM on Prothrombin.

Take `COc1ccc2ccc(S(=O)(=O)N[C@H]3CCN(Cc4cc(C(=N)N)ccc4O)C3=O)cc2c1`: the Ki worked out at 0.003 µM on Coagulation factor X and 0.206 µM on Prothrombin.

Regarding `COc1ccc2ccc(S(=O)(=O)N(C)[C@H]3CCN(Cc4cc(C(=N)N)ccc4NC(C)=O)C3=O)cc2c1`, the Ki is 0.919 µM at Coagulation factor X and more than 4 µM at Prothrombin.

Take `COc1ccc2ccc(S(=O)(=O)N[C@H]3CCN(Cc4ccc(O)c(C(=N)N)c4)C3=O)cc2c1`: the Ki was 0.983 µM on Coagulation factor X and more than 4 µM at Prothrombin.

Turning to `COC(=O)COc1ccc(C(=N)N)cc1CN1CC[C@H](NS(=O)(=O)c2ccc3ccc(OC)cc3c2)C1=O`, the results for the Ki on Coagulation factor X and on Prothrombin were 0.008 µM and 0.263 µM, respectively.

Regarding `C[n+]1ccc(-c2ccc(S(=O)(=O)N[C@H]3CCN(Cc4cccc(C(=N)N)c4)C3=O)cc2)cc1`, the Ki on Coagulation factor X is 0.13 µM; on Prothrombin, more than 4 µM.

On Prothrombin, `COc1ccc2ccc(S(=O)(=O)N[C@H]3CCN(Cc4cccc(C(=N)N)c4)C3=O)cc2c1` showed a Ki of 1.43 µM.

In the case of `N=C(N)c1cccc(CN2CC[C@H](NS(=O)(=O)c3ccc(-c4cccnc4)s3)C2=O)c1`, the inhibition constant (Ki) is 0.041 µM on Coagulation factor X and more than 4 µM at Prothrombin.

`N=C(N)c1ccc(O)c(CN2CC[C@H](NS(=O)(=O)c3ccc(-c4ccon4)s3)C2=O)c1`: the Ki on Coagulation factor X was 0.003 µM; at Prothrombin it was 2.22 µM.

In the case of `N=C(N)c1ccc(O)c(CN2CC[C@H](NS(=O)(=O)c3ccc(-c4cccnc4)s3)C2=O)c1`, the inhibitory constant (Ki) is 0.002 µM on Coagulation factor X and 2.8 µM at Prothrombin. Also, the APTT in series [2] is 0.32 µM.

For the compound `Cn1ccnc1-c1ccc(S(=O)(=O)N[C@H]2CCN(Cc3cccc(C(=N)N)c3)C2=O)cc1`, the Ki at Coagulation factor X was 2.6 µM; on Prothrombin it was more than 4 µM.

Turning to `N=C(N)c1cccc(CN2CC[C@H](NS(=O)(=O)c3ccc(-c4ccccc4)cc3)C2=O)c1`, the Ki on Coagulation factor X is 0.16 µM; on Prothrombin, more than 4 µM.

Take `COc1nccc(-c2ccc(S(=O)(=O)N[C@H]3CCN(Cc4cccc(C(=N)N)c4)C3=O)s2)n1`: the Ki is 0.15 µM at Coagulation factor X and more than 4 µM on Prothrombin.

On to `N=C(N)c1cccc(CN2CC[C@H](NS(=O)(=O)c3ccc(-c4ccncc4)cc3)C2=O)c1`, for which the Ki on Coagulation factor X is 0.13 µM; on Prothrombin, more than 4 µM.

For `N=C(N)c1cccc(CN2CC[C@H](NS(=O)(=O)c3ccc(-c4ccccn4)cc3)C2=O)c1`, the results for the Ki on Coagulation factor X and at Prothrombin were 0.15 µM and 4 µM, respectively.
